The values below come from ChEMBL document CHEMBL4020726, “Discovery of 2-((4,6-dimethylpyrimidin-2-yl)thio)-N-phenylacetamide derivatives as new potent and selective human sirtuin 2 inhibitors” (Eur J Med Chem, 2017).

The target in series [1] is T1, NAD-dependent protein deacetylase sirtuin-2 (Homo sapiens) (UniProt Q8IXJ6).
T1 sequence (whole entry): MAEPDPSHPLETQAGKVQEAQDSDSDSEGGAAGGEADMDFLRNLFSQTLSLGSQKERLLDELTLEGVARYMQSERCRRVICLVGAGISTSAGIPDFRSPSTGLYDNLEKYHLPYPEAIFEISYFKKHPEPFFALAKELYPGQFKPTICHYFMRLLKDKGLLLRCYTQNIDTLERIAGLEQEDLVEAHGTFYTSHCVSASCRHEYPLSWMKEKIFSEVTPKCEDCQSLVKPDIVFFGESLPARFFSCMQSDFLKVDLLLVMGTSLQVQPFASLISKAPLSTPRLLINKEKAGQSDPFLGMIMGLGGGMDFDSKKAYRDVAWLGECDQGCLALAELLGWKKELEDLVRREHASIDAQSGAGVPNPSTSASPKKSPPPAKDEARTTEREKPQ
Put plainly: Inhibition of human SIRT2 at 5 uM.

The target in series [2] is T1, NAD-dependent protein deacetylase sirtuin-2 (Homo sapiens). Put plainly: Inhibition of human SIRT2 at 50 uM.
Series [3] concerns the target T2, NAD-dependent protein deacetylase sirtuin-1 (Homo sapiens, UniProt Q96EB6).
T2 sequence (Q96EB6 whole entry): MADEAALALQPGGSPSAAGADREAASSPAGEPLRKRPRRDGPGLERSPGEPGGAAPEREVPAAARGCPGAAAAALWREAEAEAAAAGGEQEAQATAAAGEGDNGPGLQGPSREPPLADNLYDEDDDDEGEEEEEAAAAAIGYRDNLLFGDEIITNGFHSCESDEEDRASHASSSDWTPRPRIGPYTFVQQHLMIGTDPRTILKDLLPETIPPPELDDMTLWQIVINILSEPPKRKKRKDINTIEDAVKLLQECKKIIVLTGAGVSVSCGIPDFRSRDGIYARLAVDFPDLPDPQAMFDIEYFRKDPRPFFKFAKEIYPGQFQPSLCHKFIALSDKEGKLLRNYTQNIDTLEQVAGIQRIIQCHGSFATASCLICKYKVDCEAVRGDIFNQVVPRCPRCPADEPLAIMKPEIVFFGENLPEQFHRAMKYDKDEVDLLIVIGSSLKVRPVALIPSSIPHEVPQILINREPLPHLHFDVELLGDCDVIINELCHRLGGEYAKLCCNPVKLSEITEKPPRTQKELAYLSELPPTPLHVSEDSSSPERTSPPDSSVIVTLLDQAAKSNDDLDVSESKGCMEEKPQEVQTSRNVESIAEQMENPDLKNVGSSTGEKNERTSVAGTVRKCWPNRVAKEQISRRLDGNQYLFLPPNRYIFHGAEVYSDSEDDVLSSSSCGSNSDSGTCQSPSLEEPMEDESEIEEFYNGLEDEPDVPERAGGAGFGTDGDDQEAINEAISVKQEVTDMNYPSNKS
Briefly: Inhibition of SIRT1 (unknown origin).

The target of series [4] is T3, NAD-dependent protein deacetylase sirtuin-3, mitochondrial (Homo sapiens, UniProt Q9NTG7).
T3 sequence (Q9NTG7 whole entry): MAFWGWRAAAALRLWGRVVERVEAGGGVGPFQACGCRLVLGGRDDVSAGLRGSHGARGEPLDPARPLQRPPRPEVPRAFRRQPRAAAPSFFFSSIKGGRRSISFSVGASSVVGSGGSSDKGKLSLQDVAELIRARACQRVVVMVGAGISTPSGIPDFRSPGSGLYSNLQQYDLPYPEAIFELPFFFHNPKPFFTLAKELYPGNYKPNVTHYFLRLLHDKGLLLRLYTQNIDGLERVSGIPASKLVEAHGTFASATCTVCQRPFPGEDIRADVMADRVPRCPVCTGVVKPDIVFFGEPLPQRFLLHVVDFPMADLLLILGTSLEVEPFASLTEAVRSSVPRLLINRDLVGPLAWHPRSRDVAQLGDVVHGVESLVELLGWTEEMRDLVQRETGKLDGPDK
Briefly: Inhibition of SIRT3 (unknown origin).

Series [5] concerns MCF7. Briefly: Growth inhibition of human MCF7 cells at 50 uM after 120 hrs by MTT assay. The series is classed as functional. The method in brief: (§1)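 MCF-7 cells were kept in high-glucose DMEM with 10% FBS and penicillin/streptomycin, split at 80–90% confluency and used within 10 passages. They were seeded at 3000 cells/well, grown 24 h, then exposed for 120 h at 37°C, 5% CO2 (final DMSO 1% v/v). MTT formazan was dissolved in acidified 20% SDS and read at 570 nm. Triplicates; experiments repeated at least twice.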

The test system of series [6] is MCF7. Briefly: Growth inhibition of human MCF7 cells after 120 hrs by MTT assay. The series is classed as functional, cell-based. In a few lines:
as §1
(Tetrazolium dyes change colour on reduction, which living cells bring about.)

Series [7] can be described thus: Growth inhibition of human HL7702 cells at 100 uM after 120 hrs by MTT assay. The format is cell-based. Conditions: HL7702 (L02) cells, read-out: GI.

The structures appear in SMILES notation. Calls of active or inactive are those of the source. The rule behind the calls is not given here.

For the compound `Cc1cc(C)nc(SCC(=O)Nc2ccc(NCc3ccncc3)cc2)n1`, the inhibition in series [1] is 10%; in series [2] it was 43%.

Turning to `Cc1cc(C)nc(SCC(=O)Nc2cccc(Oc3ccccc3)c2)n1`, the inhibition in series [1] was determined as 49%; in series [2], 92%.

Turning to `Cc1cc(C)nc(SCC(=O)Nc2ccc(C(O)c3ccccc3)cc2)n1` (centres undefined), the inhibition came to 26% in series [1] and 75% in series [2].

On to `Cc1cc(C)nc(SCC(=O)Nc2cccc(OCc3ccccc3)c2)n1`, for which the inhibition was found to be 59% in series [1] and 92% in series [2].

For `Cc1cc(C)nc(SCC(=O)Nc2ccc(OCc3ccccc3)cc2)n1`, the inhibition in series [1] is 40%; in series [2] it was 62%.

`Cc1cc(C)nc(SCC(=O)Nc2cccc(CNc3ccccc3)c2)n1`: the inhibition was 49% in series [1] and 90% in series [2].

Turning to `Cc1cc(C)nc(S(=O)(=O)CC(=O)Nc2ccc(Oc3ccccc3)cc2)n1`, the inhibition in series [1] is -2%; in series [2], 21%.

On to `Cc1cc(C)nc(SCC(=O)Nc2ccc(Nc3ccccc3)cc2)n1`, for which the inhibition worked out at 19% in series [1] and 72% in series [2].

The term IC50 denotes the point on the concentration scale where inhibition reaches its midpoint. Take `Cc1cc(C)nc(SCC(=O)Nc2cccc(COc3ccc(NC(=O)c4cccs4)cc3)c2)n1`: the IC50 in series [3] and in series [4] was above 300 µM each time. The inhibition of growth at 50 µM in the series with MCF7 [5] (MCF7, 120 h, read-out: GI) is above 50%. Besides, in the series on MCF7 [6], the “growth inhibition (GI)” value was “Dose-dependent effect”. Further, the inhibition at 120 h, 100 µM in series [7] came to 3%.

For `Cc1cc(C)nc(SCC(=O)Nc2cccc(COc3ccccc3)c2)n1`, the inhibition in series [1] was determined as 71%; in series [2], 96%.

The compound `O=C(Nc1ccccc1-c1cn2c(CN3CCNCC3)csc2n1)c1cnc2ccccc2n1` gave a half-maximal inhibitory concentration (IC50) in series [4] of 0.85 µM.

On to `Cc1cc(C)nc(SCC(=O)Nc2ccc(NCc3cccs3)cc2)n1`, for which the inhibition came out at 15% in series [1] and 70% in series [2].

For `Cc1ccc(C(=O)Nc2ccc(S(=O)(=O)O)c3cc(S(=O)(=O)O)cc(S(=O)(=O)O)c23)cc1NC(=O)c1cccc(NC(=O)Nc2cccc(C(=O)Nc3cc(C(=O)Nc4ccc(S(=O)(=O)O)c5cc(S(=O)(=O)O)cc(S(=O)(=O)O)c45)ccc3C)c2)c1`, the inhibition in series [1] is 31%; in series [2], 73%.

`Cc1cc(C)nc(SCC(=O)Nc2ccc(C(=O)c3ccccc3)cc2)n1`: the inhibition in series [1] was found to be 22%; in series [2], 74%.

Take `Cc1cc(C)nc(SCC(=O)Nc2ccc(Oc3ccccc3)cc2)n1`: the inhibition came out at 42% in series [1] and 78% in series [2].

For the compound `Cc1cc(C)nc(SCC(=O)Nc2cccc(COc3ccc(NS(=O)(=O)C4CC4)cc3)c2)n1`, the inhibition in series [1] was 67%; in series [2] it was 95%.

For the compound `Cc1cc(C)nc(SCC(=O)Nc2cccc(Nc3ccccc3)c2)n1`, the inhibition was found to be 61% in series [1] and 95% in series [2].

For the compound `Cc1cc(C)nc(SCC(=O)Nc2cccc(C(O)c3ccccc3)c2)n1` (centres undefined), the figures for the inhibition in series [1] and in series [2] were 18% and 78%, respectively.

As for `Cc1cc(C)nc(SCC(=O)Nc2cccc(COc3cccc4ccccc34)c2)n1`, the figures for the inhibition in series [1] and in series [2] were 42% and 79%, respectively.

Take `Cc1cc(C)nc(SCC(=O)Nc2ccc(NCc3ccccc3)cc2)n1`: the values for the inhibition in series [1] and in series [2] were 9% and 55%, respectively.

As for `Cc1cc(C)nc(SCC(=O)Nc2cccc(C(=O)c3ccccc3)c2)n1`, the inhibition came to 40% in series [1] and 89% in series [2].

For the compound `Cc1cc(C)nc(SCC(=O)Nc2cccc(COc3ccc(NS(=O)(=O)c4ccccc4)cc3)c2)n1`, the inhibition was determined as 73% in series [1] and 87% in series [2].

For the compound `Cc1cc(C)nc(SCC(=O)Nc2ccc(Cc3ccccc3)cc2)n1`, the inhibition amounted to 70% in series [1] and 74% in series [2].

Take `Cc1cc(C)nc(SCC(=O)Nc2cccc(Cc3ccccc3)c2)n1`: the inhibition in series [1] came out at 73%; in series [2], 96%.

Consider `Cc1cc(C)nc([S+]([O-])CC(=O)Nc2ccc(Oc3ccccc3)cc2)n1` (centres undefined), for which the inhibition in series [1] worked out at 34%; in series [2] it was 79%.

Regarding `Cc1cc(C)nc(SCC(=O)Nc2cccc(COc3cccc4cccnc34)c2)n1`, the inhibition in series [1] was 41%; in series [2], 73%.

In the case of `Cc1cc(C)nc(SCC(=O)Nc2cccc(COc3ccc4[nH]ncc4c3)c2)n1`, the inhibition in series [1] was determined as 57%; in series [2], 91%.

With `Cc1cc(C)nc(SCC(=O)Nc2cccc(NCc3cccs3)c2)n1`, the inhibition in series [1] stood at 60%; in series [2], 93%.

As to `CC(=O)Nc1cccc(OCc2cccc(NC(=O)CSc3nc(C)cc(C)n3)c2)c1`, the inhibition in series [1] stood at 68%; in series [2], 99%.

With `Cc1cc(C)nc(SCC(=O)Nc2cccc(COc3ccc4ccccc4c3)c2)n1`, the inhibition is 59% in series [1] and 84% in series [2].

`Cc1cc(C)nc(SCC(=O)Nc2cccc(NCc3ccccc3)c2)n1`: the inhibition was 64% in series [1] and 95% in series [2].

Regarding `Cc1cc(C)nc(SCC(=O)Nc2ccc(CNc3ccccc3)cc2)n1`, the inhibition in series [1] was found to be 20%; in series [2], 72%.

Take `Cc1cc(C)nc(SCC(=O)Nc2ccc(COc3ccccc3)cc2)n1`: the results for the inhibition in series [1] and in series [2] were 1% and 24%, respectively. Further, the “growth inhibition (GI)” value in the series with MCF7 [5] was “inactive”. In addition, the inhibition at 120 h, 100 µM in series [7] was 6%.

`Cc1cc(C)nc(SCC(=O)Nc2ccc(NCc3ccco3)cc2)n1`: the figures for the inhibition in series [1] and in series [2] were 17% and 58%, respectively.

For the compound `CC(=O)Nc1ccc(OCc2cccc(NC(=O)CSc3nc(C)cc(C)n3)c2)cc1`, the results for the inhibition in series [1] and in series [2] were 62% and 92%, respectively.
